High-throughput results as filed in PubChem.
H9c2 TAG inh: triacylglycerol accumulation inhibition. H9c2 cells, Nile Red lipid (TAG) fluorescence; cells loaded with 200 µM oleic acid. inhibition, % at 12.5 µM. 230,000 compounds, 0.66% hits. AID 651582;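 active means pattern-corrected inhibition of lipid staining of at least 50% with the nuclear-stain viability signal not falling by more than 50%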
AHR activator: human AHR activation; AHR-responsive luciferase reporter cells, luminescence; activation, % at 5 µM; 320,000 compounds, 2.5% hits; in the data active means activation above about 47%
Target sequence (P35869 whole entry, looked up): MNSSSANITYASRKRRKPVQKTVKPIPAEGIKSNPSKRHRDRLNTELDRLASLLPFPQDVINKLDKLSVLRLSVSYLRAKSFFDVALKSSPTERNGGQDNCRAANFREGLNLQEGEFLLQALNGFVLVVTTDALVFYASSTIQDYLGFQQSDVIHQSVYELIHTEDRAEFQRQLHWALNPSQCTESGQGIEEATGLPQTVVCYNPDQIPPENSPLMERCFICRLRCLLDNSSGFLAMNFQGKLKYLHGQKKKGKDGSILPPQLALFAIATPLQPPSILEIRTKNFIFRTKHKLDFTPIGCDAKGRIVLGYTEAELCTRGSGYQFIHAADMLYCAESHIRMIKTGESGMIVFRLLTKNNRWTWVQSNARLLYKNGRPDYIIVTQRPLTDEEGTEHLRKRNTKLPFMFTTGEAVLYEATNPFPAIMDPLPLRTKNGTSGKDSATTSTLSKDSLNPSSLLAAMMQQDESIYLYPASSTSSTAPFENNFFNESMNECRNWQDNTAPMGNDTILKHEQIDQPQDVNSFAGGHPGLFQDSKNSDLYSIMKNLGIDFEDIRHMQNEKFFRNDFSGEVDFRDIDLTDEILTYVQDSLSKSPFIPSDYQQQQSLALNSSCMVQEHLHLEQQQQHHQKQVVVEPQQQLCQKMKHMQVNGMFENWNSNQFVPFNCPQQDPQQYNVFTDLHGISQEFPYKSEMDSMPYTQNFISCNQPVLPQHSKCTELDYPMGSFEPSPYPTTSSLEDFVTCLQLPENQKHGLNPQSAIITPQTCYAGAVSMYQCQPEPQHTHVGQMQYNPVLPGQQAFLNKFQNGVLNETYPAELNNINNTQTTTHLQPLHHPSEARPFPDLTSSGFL
Efflux pump mplx: blocks antifungal efflux pumps in multiplex yeast assay; S. cerevisiae Candida pump triplex, Nile Red efflux; inhibition, % at 10 µM; 330,000 compounds, 0.44% hits; AID 485275;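 active means plate passing quality check with inhibition over a set limit, or well fluorescence over plate mean plus 4 SD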;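 further: Nile Red retained in pooled yeast measured as flow cytometry median fluorescence; higher means more Nile Red kept so more efflux inhibition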
TbMetRS inhib: blocks T. brucei methionyl-tRNA synthetase activity. 360,000 compounds, 0.4% hits. purified T. brucei MetRS, ATP depletion, Kinase-Glo luminescence. inhibition, % at 11.9 µM. AID 624268;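 active means inhibition above a per-plate cutoff of the control wells' mean inhibition plus 3 SD, cut at about 5.5% in these data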
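Assay system: T. brucei methionyl-tRNA synthetase, purified | Medium: HEPES buffer with MgCl2, KCl, DTT, spermine, BSA, pyrophosphatase | Compound: 11.9 µM single point | Incubation: 15 min enzyme-compound preincubation, 2 h reaction, 10 min detection, 25 °C | Measured by: Kinase-Glo luciferase luminescence reporting remaining unconsumed ATP | Measure: % inhibition normalized to control-well medians | Replication: Singlicate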
SMARCA2 act: SMARCA2 function activation, primary screen | MG213 cells, MMTV-luciferase reporter, dexamethasone, overnight | activation, % at 9.1 µM | 370,000 compounds, 1% hits | AID 652017; in the data active means activation above about 7.8%
Each line names hits and unclear results; the compound was inactive in the other large screens. Sampled rows, rich in hits. Any-hit rate of the full collection: about 4.1%.

Nc1c2c(nc3ccccc13)N(C1CCCCC1)CC2	none
CCNCCNC(=O)c1c(O)c2cccc3c2n(c1=O)CCC3	AHR activator 60
O=C(NC(=S)Nc1nc2c(ccc3ccccc32)s1)c1cccs1	AHR activator 67 (no result: H9c2 TAG inh)
C=CCOC(=O)C(CO)NC(=O)CCCC(=O)O (stereo unspecified)	none (no result: H9c2 TAG inh, AHR activator, Efflux pump mplx, TbMetRS inhib)
C=CCCC1CN(Cc2ccc(OC)cc2)S(=O)(=O)c2c(cccc2Sc2ccc(OC)c(OC)c2)O1 (stereo unspecified)	none (no result: H9c2 TAG inh, AHR activator, Efflux pump mplx, TbMetRS inhib)
CNC(CC(=O)c1ccc([N+](=O)[O-])cc1)C(Cl)(Cl)Cl (stereo unspecified)	Efflux pump mplx 9.4 (no result: SMARCA2 act)
COCCOC(=O)c1[nH]c2c(c1C)C(=O)CC(c1ccco1)C2 (stereo unspecified)	H9c2 TAG inh 59.6, AHR activator 56.1
O=C(Nc1ccc(-c2nc3c(ccc4ccccc43)o2)cc1)c1ccco1	AHR activator 67 (no result: H9c2 TAG inh)
COc1ccc2[nH]c3c(c2c1)CCN[C@]31C(=O)N(c2ccccc2)c2ccccc21	none (no result: H9c2 TAG inh, AHR activator, Efflux pump mplx, TbMetRS inhib)
O=c1cc(-c2cccc(F)c2)[nH]c2ccccc12	AHR activator 61.2
Nc1ccc(C2(c3ccc(N)cc3)C(=O)Nc3ccccc32)cc1	none (no result: H9c2 TAG inh)
O=C(N=C1N=C2C=CC(Br)=CN2Cc2ccccc21)c1ccc([N+](=O)[O-])cc1[N+](=O)[O-]	AHR activator 94
COc1ccc(OC)c(CNS(=O)(=O)c2ccccc2Br)c1	none (no result: H9c2 TAG inh, AHR activator, Efflux pump mplx, TbMetRS inhib)
CNC(=O)c1ccsc1NC(=O)c1ccc(Cl)s1	AHR activator 66.2
Cc1[nH]c2ccccc2c1/C=N/NC(=O)c1cccc([N+](=O)[O-])c1	AHR activator 48.1 (no result: H9c2 TAG inh)
CC(C)n1nnnc1C1(C)Cn2nccc2C(=O)N1Cc1cccc(C(F)(F)F)c1 (stereo unspecified)	none (no result: H9c2 TAG inh, AHR activator, Efflux pump mplx, TbMetRS inhib)
O=C(O)/C=C/C(=O)Nc1ccc2c(c1)C(=O)c1ccccc1C2=O	none
C=CCc1c(C)nc(SC)nc1Nc1ccc(C(=O)O)cc1	none
Cc1ccc(NC(=O)c2ccccc2F)c(NC(=O)c2ccccc2F)c1	AHR activator 72.9
COc1ccc(N(CC(=O)Nc2ccc3c(c2)OCO3)S(=O)(=O)c2ccccc2)cc1OC	AHR activator 50
COc1ccc(C(=O)O/N=C(\N)c2ccc(Cl)cc2)cc1	none (no result: H9c2 TAG inh)
COc1ccc(NC(=O)c2oc3ccccc3c2NC(=O)c2ccco2)cc1	AHR activator 69 (no result: H9c2 TAG inh)
CC(C)(C)c1ccc(C(=O)N/C(=C\c2cccc([N+](=O)[O-])c2)C(=O)Nc2cccc(C(=O)O)c2)cc1	AHR activator 67
CCOC(=O)[C@]12CCCC3=C1N(CCC3)C(=O)[C@@H](CC(=O)NCCCN1CCCC1=O)C2	none (no result: H9c2 TAG inh, AHR activator, Efflux pump mplx, TbMetRS inhib)
CN1C(=O)C[C@@](C#N)(C(=O)Nc2nc3ccc(F)cc3s2)[C@H]1c1ccccc1	none (no result: H9c2 TAG inh, AHR activator, Efflux pump mplx, TbMetRS inhib)
Cc1cc(C)nc(/N=C2\NC(=O)CC(C(=O)O)N2c2ccc(Oc3ccccc3)cc2)n1 (stereo unspecified)	none
C[C@H](O)[C@@H]1CN2CCc3c([nH]c4c(-c5ccccc5)cccc34)[C@@H]2C[C@@H]1N(C)CC1CCCCC1	none (no result: H9c2 TAG inh, AHR activator, Efflux pump mplx, TbMetRS inhib)
Cc1ccc(S(=O)(=O)n2ccc(-c3c(-c4ccccc4)noc3C)n2)cc1	none (no result: H9c2 TAG inh, AHR activator, Efflux pump mplx, TbMetRS inhib)
CCCCNS(=O)(=O)c1ccc2nc(SCC(N)=O)[nH]c2c1	none
C/C(=N\Nc1ncc(Cl)cc1Cl)c1ccc(OC(F)F)cc1	AHR activator 63 (no result: H9c2 TAG inh)
Cc1ccccc1CN1CCCCC(NC(=O)c2ccc(F)cc2F)C1=O (stereo unspecified)	none (no result: H9c2 TAG inh, AHR activator, Efflux pump mplx, TbMetRS inhib)
COc1ccccc1C(=O)N1CCN(C(=O)[C@@H](Cc2ccccc2)NC(=O)[C@H]2O[C@@H](n3cnc(C(N)=O)n3)[C@H](O)[C@@H]2O)CC1	none (no result: H9c2 TAG inh, AHR activator, Efflux pump mplx, TbMetRS inhib)
C#CCNC(=O)C[C@H]1C[C@@]2(C(=O)OC)C(=C[C@H](COCc3ccccc3)O[C@@H]2C)N(CCc2ccc(OC)c(OC)c2)C1=O	none (no result: H9c2 TAG inh, AHR activator, Efflux pump mplx, TbMetRS inhib)
N/C(=N\OC(=O)c1ccc(Br)o1)c1cccnc1	AHR activator 52.7
Cc1cccc(NC(=S)NNC(=O)c2cccc([N+](=O)[O-])c2)c1	none
CCCCOc1cccc(C(=O)Nc2ccc(NC(=O)c3ccco3)cc2)c1	none (no result: H9c2 TAG inh)
O=C(COC(=O)CNC(=O)c1ccc(Cl)c([N+](=O)[O-])c1)NNC(=O)c1ccccc1F	none
CCCSC1=N/C(=C\C=C\c2ccco2)C(=O)S1	none
Cc1ccc(C2=NCCn3c2c2ccc([N+](=O)[O-])cc2[n+]3[O-])cc1	none
CC(=O)Nc1sc(N/N=C\c2ccccc2Cl)nc1-c1cccs1	AHR activator 59.0 (no result: H9c2 TAG inh)
Nc1[nH]c(C(=O)c2ccc(Br)cc2)c(-c2ccc3ccccc3c2)c1C(=O)NCCc1c[nH]c2ccccc12	none (no result: H9c2 TAG inh, AHR activator, Efflux pump mplx, TbMetRS inhib)
Nc1c(C(=O)Nc2ccc(F)cc2)sc2nc(-c3ccco3)ccc12	AHR activator 72.2
COc1ccc2c(c1)oc1c(SCc3nc4ccccc4[nH]3)nc(C)nc12	AHR activator 54
COCc1[nH]nc2c1C(c1cccc(C(F)(F)F)c1)N(c1ccccc1)C2=O (stereo unspecified)	none (no result: H9c2 TAG inh, AHR activator, Efflux pump mplx, TbMetRS inhib)
Cc1cccc(C(=O)NNC(=O)c2cc3cc4ccccc4nc3s2)c1	AHR activator 74
